Screens: PubChem BioAssay, Broad Institute
Sampled rows, rich in hits. Any-hit rate of the full collection: about 3.8%.
FGF22 binding: shifts melting point of recombinant human FGF22; recombinant FGF22 thermal shift, SYPRO orange fluorescence; percent of sucrose octasulfate shift, DMSO zero; activity (Tm shift, normalised), % at 9.99 µM; 340,000 compounds, 1.5% hits; AID 651658;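 active = mean Tm shift, scaled 0 neutral to 100 positive control, at about 1.3% or above, every replicate too, limit read from the data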
SIRT5 inh: blocks human SIRT5 desuccinylation of peptide | AID 652115 | inhibition, % at 15 µM | Purified SirT5, succinyl-peptide AMC, trypsin-coupled fluorescence | 330,000 compounds, 1.1% hits; in the data active = inhibition above about 15%
Target sequence (Q9NXA8 whole entry, looked up): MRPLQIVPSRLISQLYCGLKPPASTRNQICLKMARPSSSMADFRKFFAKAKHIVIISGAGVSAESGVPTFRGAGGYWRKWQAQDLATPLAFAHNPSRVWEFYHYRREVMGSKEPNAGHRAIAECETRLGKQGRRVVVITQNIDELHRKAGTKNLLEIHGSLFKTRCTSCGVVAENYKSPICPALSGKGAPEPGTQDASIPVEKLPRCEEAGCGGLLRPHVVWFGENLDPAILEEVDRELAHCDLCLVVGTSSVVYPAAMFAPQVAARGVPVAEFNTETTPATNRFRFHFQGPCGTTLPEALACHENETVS
ARNT-TACC3 inh: disrupts binding between human ARNT and TACC3; AID 623870; Q9Y6A5; inhibition, % at 9.99 µM; AlphaScreen His-ARNT PAS-B/GST-TACC3 binding, luminescence; TACC3 fragment carries E629A point mutation; 390,000 compounds, 0.66% hits;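 active = mean inhibition of replicates at least 50% and at least half of replicates each reaching 50%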
XiGFP reactiv: activators of X-chromosome reactivation in mouse fibroblasts; 360,000 compounds, 0.055% hits; activation, % at 7.58 µM; XiGFP mouse fibroblasts, % GFP-positive cells imaging, 3 d; cells co-treated with 5-aza-dC sensitizer; scaled so ellipticine positive control = 100%;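 active = mean normalized replicate activation at least 10% and every replicate at or above 10%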
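System: SV40-immortalized XiGFP fibroblast cells, line 68-5-11 / Incubation: 3-day compound exposure, then 15 min fixation at room temperature / Compound: single concentration per compound, delivered by pin transfer / Buffer or medium: DMEM plus 5-aza-dC sensitizer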
DENV2 CPE: DENV2-induced cell death inhibition; DENV2-infected cells, cytopathic effect rescue, plate reader; CPE inhibition, % at 9.99 µM; 350,000 compounds, 1.7% hits; AID 651640; in the data active = CPE inhibition above about 20%, passing the limit was not always enough; tested in BHK-21 cells
FN deposition inh: fibronectin deposition inhibition; AH1F fibroblasts, Alexa488-fibronectin deposition fluorescence, overnight; inhibition, % at 12.6 µM; 350,000 compounds, 0.086% hits; AID 743247;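 active = mean inhibition across replicates of 30% or more, regardless of how many single replicates reach that level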
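Material: AH1F fibroblasts assembling fluorescent fibronectin matrix; amount: 10000 AH1F cells/well; medium: DMEM, 2% serum; reagent: Alexa488-fibronectin, 24 nM final in well; dosing: single compound dose, delivered by pin transfer; incubation: 1 h adhesion, overnight exposure; detection: fluorescence after three HBSS washes, excitation 485 nm, emission 525 nm; measure: fibronectin deposition inhibition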
Hits are given with their value; - = inactive; . = no result given; ! = not confirmed by another sample.

SMILES | FGF22 binding | SIRT5 inh | ARNT-TACC3 inh | XiGFP reactiv | DENV2 CPE | FN deposition inh
COCCNC(=O)c1cccc2c(-c3ccnn3C)coc12 | - | . | . | - | - | .
CCS(=O)(=O)N[C@H]1CC[C@H](CC(=O)N2CCCCC2)O[C@H]1CO | - | - | - | . | - | .
Cc1noc(C)c1S(=O)(=O)Nc1cccc2c1O[C@H](CN(C)S(=O)(=O)c1ccccc1)[C@H](C)CN([C@H](C)CO)C2=O | - | - | - | - | 54 | .
Cc1nc2ccccc2c(=O)n1/N=C/c1ccc(O)cc1O | . | - | - | - | - | -
O=C(N/N=C/c1ccccc1)c1cc(-c2ccc3c(c2)OCO3)n[nH]1 | - | - | . | - | - | -
CCCCCCc1ccc(N2C[C@H](CCCCC)[C@@H](CC(=O)NCc3ccc(OC)cc3)C2=O)cc1 | - | - | - | - | 95 | -
CN1C(=O)c2cc(NS(C)(=O)=O)ccc2OC[C@@H]2O[C@@H](CC(=O)NCc3ccc(-c4ccccc4)cc3)CC[C@@H]21 | - | 15.3 | - | - | - | .
C[C@@H]1CCCCO[C@@H](CN(C)C(=O)CCCN(C)C)[C@@H](C)CN([C@H](C)CO)C(=O)c2cc(NS(=O)(=O)c3ccccc3)ccc2O1 | - | 19 | - | - | - | -
CCC(=O)Nc1ccc2c(c1)OC[C@@H](C)N(C(=O)c1ccccn1)C[C@@H](C)[C@H](OC)CN(C)C2=O | - | - | - | - | 25.8 | -
CCCN1[C@@H]2c3ccc(-c4cccc(C(=O)N(C)C)c4)c(=O)n3C[C@@H]2[C@@H](CO)[C@@H]1C(=O)NCCOC | - | - | - | - | - | .
CNc1ccccc1C(C)(C)c1cc(-c2cccc([N+](=O)[O-])c2)no1 | - | - | - | - | - | .
Cc1cc(=O)nc2c3ccccc3n(C(C)C(=O)NCCN3CCOCC3)n12 (configuration not stated) | - | - | - | - | 35 | -
C[C@@H]1CN([C@H](C)CO)C(=O)c2cccc(NC(=O)C3CC3)c2O[C@H]1CN(C)S(=O)(=O)c1cccs1 | - | - | - | - | 34 | .
COc1ccc(CC(=O)NNC(=O)c2ccccn2)cc1 | - | - | 48.1 | - | - | -
COc1ccccc1-c1ccc([C@@H]2[C@@H](C#N)N(C(=O)C3CC3)[C@H]2CO)cc1 | - | - | - | - | - | -
CC(=O)NC[C@@H]1[C@@H](c2ccc(C3=CCCC3)cc2)[C@@H](CO)N1C(=O)C1CC1 | . | - | . | - | - | -
Cc1cc(C2=NNC(=NCCc3ccccc3)SC2)c(C)n1CC1CCCO1 (configuration not stated) | - | - | - | - | - | -
COC(=O)[C@H]1[C@H](CO)[C@H]2Cn3c(ccc(/C=C/c4ccccc4)c3=O)[C@H]2N1C(=O)c1cnccn1 | - | - | - | - | - | .
C/C=C/c1cccc(-c2nc(C(=O)NC3CCC3)cc3c2[C@@H](CCO)N(S(=O)C(C)(C)C)C3)c1 (some centres not stated) | - | 22 | . | - | - | -
Cc1ccc2nc(-c3ccccn3)c(Nc3ccccc3C)n2c1 | - | - | 64.5 | - | - | -
CCN(C[C@H]1N[C@@](CC)(C(=O)OC)[C@H]2C(=O)N(Cc3ccccc3)C(=O)[C@@H]12)C(=O)COc1ccccc1 | - | . | - | - | 66.4 | -
CCCNC(=O)Nc1ccc2c(c1)OC[C@@H](C)N(S(C)(=O)=O)C[C@@H](C)[C@H](OC)CN(C)C2=O | - | - | . | - | 43 | -
COCCNC(=O)C[C@H]1C[C@H]2c3cc(NC(=O)COC)ccc3O[C@H]2[C@H](CO)O1 | . | - | - | - | - | -
O=C(CSc1cnc2ccccc2n1)c1ccc(F)cc1 | - | - | - | - | 33 | -
